ChEMBL document CHEMBL1136777, “Synthesis, anticancer activity, and inhibition of tubulin polymerization by conformationally restricted analogues of lavendustin A” (J Med Chem, 2003)

Assays:
[1] = system: HCT-116; assay: Antiproliferative activity against human colon HCT116 cell line; type: functional
How it was run: (§1)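 Adherent lines grown in RPMI 1640 with 5% fetal bovine serum and 2 mM L-glutamine, plated at 5000–40 000 cells/well and preincubated 24 h. Five drug concentrations were added for 48 h at 37 °C. Cells were fixed with cold TCA (10% final), stained with sulforhodamine B, and read at 515 nm. GI50 is the concentration giving 50% reduction in net protein increase relative to time-zero wells.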

[2] = system: UACC-62; assay: Antiproliferative activity against human melanoma UACC-62 cell line; type: functional; how it was run: as §1
[3] = system: SN12C; assay: Antiproliferative activity against human renal SN12C cell line; type: functional; how it was run: as §1
[4] = system: DU-145; assay: Antiproliferative activity against human prostate DU-145 cell line; type: functional; how it was run: as §1
[5] = system: HOP-62; assay: Antiproliferative activity against human lung HOP-62 cell line; type: functional; how it was run: as §1
[6] = target: Tubulin (Bos taurus, UniProt Q6B856+Q862F3); assay: Inhibition of tubulin polymerization was determined at 1.2 mg/mL concentration; type: functional
Tubulin, sequence (Q6B856 whole entry): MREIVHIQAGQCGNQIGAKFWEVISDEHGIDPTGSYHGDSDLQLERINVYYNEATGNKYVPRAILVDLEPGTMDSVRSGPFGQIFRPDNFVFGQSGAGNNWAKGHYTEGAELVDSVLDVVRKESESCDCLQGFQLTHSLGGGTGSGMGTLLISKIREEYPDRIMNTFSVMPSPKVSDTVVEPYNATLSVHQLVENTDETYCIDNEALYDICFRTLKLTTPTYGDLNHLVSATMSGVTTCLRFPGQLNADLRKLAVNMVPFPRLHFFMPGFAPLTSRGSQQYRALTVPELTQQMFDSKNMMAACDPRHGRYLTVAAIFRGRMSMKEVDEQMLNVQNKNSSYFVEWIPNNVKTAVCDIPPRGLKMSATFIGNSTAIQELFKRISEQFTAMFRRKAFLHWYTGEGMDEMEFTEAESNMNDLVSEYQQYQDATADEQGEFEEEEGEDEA
Tubulin, sequence (Q862F3 whole entry): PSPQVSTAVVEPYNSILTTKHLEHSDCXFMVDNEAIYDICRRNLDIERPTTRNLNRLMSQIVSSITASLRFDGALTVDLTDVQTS

[7] = Mean graph midpoint for growth inhibition of all human cancer cells was determined; type: functional, Cancer cell lines; parameters: unit: µM
How it was run: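 Average of GI50 values over about 55 cell lines from the 48-h sulforhodamine B growth assay. Test range was 10^-4 to 10^-8 M, and values beyond it were set to those limits. Compounds with a first MGM of 10 μM or less were tested a second time and a standard deviation was calculated.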

[8] = system: MDA-MB-435 (Homo sapiens); assay: Antiproliferative activity against human breast MDA-MB-435 cell line
[9] = system: OVCAR-3; assay: Antiproliferative activity against human ovarian OVCAR-3 cell line; type: functional; how it was run: as §1
[10] = system: CCRF-CEM; assay: Antiproliferative activity against human leukemia CCRF-CEM cell line; type: functional
How it was run: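 Suspension leukemia line grown in RPMI 1640 with 5% fetal bovine serum and 2 mM L-glutamine and preincubated 24 h. Drug was given at five concentrations for 48 h at 37 °C. Settled cells were fixed with 80% TCA (16% final), stained with sulforhodamine B, and read at 515 nm. GI50 was set at 50% reduction in net protein increase versus time-zero wells.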

[11] = system: SF-539; assay: Antiproliferative activity against human CNS SF-539 cell line; type: functional; how it was run: as §1

Row | SMILES | GI50 [1] | GI50 [2] | GI50 [3] | GI50 [4] | GI50 [5] | IC50 [6] | MGM [7] | GI50 [8] | GI50 [9] | GI50 [10] | GI50 [11]
1 | COc1ccc(OC)c(CC(=O)c2ccc(O)c(C(=O)NCCc3ccc(F)cc3)c2)c1 | 4 µM | 4 µM | 4.3 µM | 1.7 µM | 1.5 µM | 1.4 µM | 3.6 | 0.6 µM | 1.4 µM | 2.4 µM | 
2 | COc1ccc(OC)c(C#Cc2ccc(OC)c(C(=O)NCCc3ccc(F)cc3)c2)c1 | 4.7 µM | 6 µM | > 100 µM | > 100 µM | 4.9 µM | > 40 µM | 11.5 | 1.2 µM |  | 4.7 µM | 
3 | O=C(NCCc1ccc(F)cc1)c1cc(/C=C\c2cc(O)ccc2O)ccc1O | 3.8 µM | 2.3 µM | 4 µM | 15.2 µM | 6.3 µM | 4.2 µM | 3.5 | 12.9 µM | 2.1 µM | 1.3 µM | 3.8 µM
4 | COC(=O)c1cc(C#Cc2cc(OC)ccc2OC)ccc1OC | 37.7 µM | 29.3 µM | 37.9 µM | 43.6 µM |  | > 40 µM | 30.9 | > 100 µM | 13.6 µM | 36.8 µM | 81.1 µM
5 | CCCCCCNC(=O)c1cc(/C=C/c2cc(O)ccc2O)ccc1O |  |  |  |  |  | 5 µM |  |  |  |  | 
6 | CCCCCCNC(=O)c1cc(CCc2cc(O)ccc2O)ccc1O | 3.6 µM | 3.3 µM | 2.2 µM | 7.4 µM | 7.4 µM | 6.2 µM | 4.4 | 3.2 µM | 2.4 µM | 5.1 µM | 2.2 µM
7 | O=C(NCCc1ccc(F)cc1)c1cc(CCc2cc(O)ccc2O)ccc1O | 1 µM | 2.8 µM | 2.1 µM | 8 µM | 2.6 µM | 9.7 µM | 2.8 | 2.3 µM | 1 µM | 0.4 µM | 1.8 µM
8 | O=C(NCCc1ccc(F)cc1)c1cc(/C=C/c2cc(O)ccc2O)ccc1O | 1.9 µM | 2.1 µM | 5.6 µM | 11 µM | 8.8 µM | 2.9 µM | 3.5 | 3.8 µM | 2.7 µM | 1.8 µM | 2.2 µM
9 | COC(=O)c1cc(/C=C\c2cc(OC)ccc2OC)ccc1OC | 20.1 µM | 14.8 µM | 30.2 µM | 18.1 µM | 32.9 µM | > 40 µM | 15.5 | 10.9 µM | 4.9 µM |  | 10.6 µM
10 | COc1ccc(OC)c(C#Cc2ccc(OC)c(C(=O)NCCc3ccccc3)c2)c1 | 12 µM | 24.4 µM | > 100 µM | > 100 µM | > 100 µM | > 40 µM | 40.7 | 2.5 µM | 6.7 µM |  | > 100 µM
11 | COc1ccc(OC)c(/C=C\c2ccc(OC)c(C(=O)NCCc3ccccc3)c2)c1 | 47.3 µM | 16.4 µM | > 100 µM | > 100 µM | > 100 µM | > 40 µM | 38.9 | 3 µM | 5 µM | 12.3 µM | > 100 µM
12 | O=C(NCCc1ccccc1)c1cc(CCc2cc(O)ccc2O)ccc1O | 12.5 µM | 11 µM | 49.8 µM | 14.5 µM | 13.9 µM | 5.5 µM | 6.4 | 3.9 µM | 4.4 µM |  | 
13 | O=C(NCCc1ccc(F)cc1)c1cc(NCc2cc(O)ccc2O)ccc1O | 9.2 µM | 7.8 µM | 7.7 µM | 18 µM | 12 µM | 6.4 µM | 0.35 | 13 µM | 11 µM | 0.29 µM | 9.2 µM
14 | CCCCCCNC(=O)c1cc(/C=C\c2cc(OC)ccc2OC)ccc1OC | 21.1 µM | 25 µM | 63.1 µM | 45.6 µM | 31.9 µM | > 40 µM | 16.6 | 10.3 µM | 16.1 µM | 24.7 µM | 23.6 µM
15 | COc1ccc(OC)c(/C=C\c2ccc(OC)c(C(=O)NCCc3ccc(F)cc3)c2)c1 | 3.8 µM | 3.5 µM | 6.4 µM | > 100 µM | 8.1 µM | > 40 µM | 4.5 | 2.1 µM | 4.2 µM | 3.4 µM | 5.9 µM
16 | COc1ccc(OC)c(C#Cc2ccc(OC)c(C(=O)O)c2)c1 | 32.3 µM | 22.6 µM | 38.2 µM | 26.9 µM | 25.6 µM | > 40 µM | 18.6 | 8.8 µM | 24.4 µM | 55 µM | 38.5 µM
17 | CCCCCCNC(=O)c1cc(C#Cc2cc(OC)ccc2OC)ccc1OC | 6.9 µM | 56.8 µM | > 100 µM | > 100 µM | 11.8 µM | > 40 µM | 31.6 | > 100 µM | > 100 µM | 7.9 µM | > 100 µM
18 | O=C(NCCc1ccccc1)c1cc(/C=C\c2cc(O)ccc2O)ccc1O | 3.5 µM | 2.1 µM | 6.8 µM | 1.8 µM | 3 µM | 5.4 µM | 1.4 | 1.7 µM | 1 µM | 0.2 µM | 1.6 µM
19 | CCCCCCNC(=O)c1cc(/C=C\c2cc(O)ccc2O)ccc1O | 3.9 µM | 5.8 µM | 11.6 µM | 10.5 µM | 8.3 µM | 4.2 µM | 4.1 | 4.5 µM | 1.7 µM | 1.2 µM | 3.3 µM
20 | O=C(NCCc1ccccc1)c1cc(/C=C/c2cc(O)ccc2O)ccc1O | 1.8 µM | 2 µM | 5.1 µM | 10.1 µM | 9.3 µM | 4 µM | 3.8 | 4 µM | 2.9 µM | 2.1 µM | 2.4 µM
21 | O=C(NCCc1ccccc1)c1cc(C#Cc2cc(O)ccc2O)ccc1O | 10.5 µM | 1.9 µM | 5.7 µM | 12.7 µM | 10.3 µM | 3.7 µM | 3.8 | 2.9 µM | 2.8 µM | 0.3 µM | 9.6 µM
22 | COc1ccc(OC)c(CCc2ccc(O)c(C(=O)NCCc3ccc(F)cc3)c2)c1 | 5.3 µM | 6.6 µM | 15.8 µM | 4.2 µM | 15 µM | 1.4 µM | 6.9 | 0.5 µM | 3.2 µM | 3.2 µM | 3.2 µM
